Source: ChEMBL document CHEMBL1125904, “Synthesis and anthelmintic activity of 3'-benzoylurea derivatives of 6-phenyl-2,3,5,6-tetrahydroimidazo[2,1-b]thiazole” (1991)

What was measured:
Format in all cases: functional
[1] = test system: Heligmosomoides polygyrus; assay: Anthelmintic activity ( in Vivo ) in mouse, as percentage reduction of Nematospiroides dubius at 125 PPM
Summary of the method: (§1)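 Mice infected by oral gavage with 35-40 N. dubius L3 larvae plus 5000 H. nana eggs each. From 24 h post-infection, groups of four fed compound ad lib in powdered lab chow (31-1000 ppm) for 18 days. Killed on day 19; N. dubius counted in duodenum under dissecting microscope. Percent reduction computed from mean worm counts, treated vs untreated control.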

[2] = test system: Heligmosomoides polygyrus; assay: Anthelmintic activity ( in Vivo ) in mouse, as percentage reduction of Nematospiroides dubius at 250 PPM; summary of the method: as §1
[3] = test system: Heligmosomoides polygyrus; assay: Anthelmintic activity ( in Vivo ) in mouse, as percentage reduction of Nematospiroides dubius at 500 PPM; summary of the method: as §1
[4] = test system: Heligmosomoides polygyrus; assay: Anthelmintic activity ( in Vivo ) in mouse, as percentage reduction of Nematospiroides dubius at 62 PPM; summary of the method: as §1
Ovis aries [5] = assay: Anthelmintic activity (in Vivo)in sheep as percentage reduction versus control (by administration of benzimidazole-susceptible L3 larvae of Haemonchus contortus intraruminally)at 10 mg/kg po
Summary of the method: (§2)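 Sheep on lucerne/oaten chaff were infected intraruminally on day 0 with benzimidazole-susceptible L3 larvae (H. contortus 6000, O. circumcincta 8000, T. colubriformis 8000). They were allocated on day-27 faecal egg counts and weight (n = 4-7). A single intraruminal dose in 0.5% Na CMC/0.9% saline was given on day 28, with an untreated control per assay. On day 35, adult worms in abomasum and small intestine were counted as % reduction vs control.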

Ovis aries [6] = assay: Anthelmintic activity (in Vivo)in sheep as percentage reduction versus control (by administration of benzimidazole-susceptible L3 larvae of Haemonchus contortus intraruminally)at 15 mg/kg po; summary of the method: as §2
Ovis aries [7] = assay: Anthelmintic activity (in Vivo)in sheep as percentage reduction versus control (by administration of benzimidazole-susceptible L3 larvae of Haemonchus contortus intraruminally)at 5 mg/kg po; summary of the method: as §2
Ovis aries [8] = assay: Anthelmintic activity (in Vivo)in sheep as percentage reduction versus control (by administration of benzimidazole-susceptible L3 larvae of Ostertagia circumcincta intraruminally)at 15 mg/kg po; summary of the method: as §2
Ovis aries [9] = assay: Anthelmintic activity (in Vivo)in sheep as percentage reduction versus control (by administration of benzimidazole-susceptible L3 larvae of Ostertagia circumcincta intraruminally)at 5 mg/kg po; summary of the method: as §2
Ovis aries [10] = assay: Anthelmintic activity (in Vivo)in sheep as percentage reduction versus control (by administration of benzimidazole-susceptible L3 larvae of Trichostrongylus colubriformis intraruminally) at 10 mg/kg po; summary of the method: as §2
Ovis aries [11] = assay: Anthelmintic activity (in Vivo)in sheep as percentage reduction versus control (by administration of benzimidazole-susceptible L3 larvae of Trichostrongylus colubriformis intraruminally) at 15 mg/kg po; summary of the method: as §2
Ovis aries [12] = assay: Anthelmintic activity (in Vivo)in sheep as percentage reduction versus control (by administration of benzimidazole-susceptible L3 larvae of Ostertagia circumcincta intraruminally)at 10 mg/kg po; summary of the method: as §2
Ovis aries [13] = assay: Anthelmintic activity (in Vivo)in sheep as percentage reduction versus control (by administration of benzimidazole-susceptible L3 larvae of Trichostrongylus colubriformis intraruminally) at 5 mg/kg po; summary of the method: as §2
Ovis aries [14] = assay: Anthelmintic activity (in Vivo)in sheep as percentage reduction versus control (by administration of benzimidazole-susceptible L3 larvae of H contortus intraruminally)at 10 mg/kg po; summary of the method: as §2
Ovis aries [15] = assay: Anthelmintic activity (in Vivo)in sheep as percentage reduction versus control (by administration of benzimidazole-susceptible L3 larvae of H contortus intraruminally)at 5 mg/kg po; summary of the method: as §2
Ovis aries [16] = assay: Anthelmintic activity (in Vivo)in sheep as percentage reduction versus control (by administration of benzimidazole-susceptible L3 larvae of O circumcincta intraruminally)at 10 mg/kg po; summary of the method: as §2
Ovis aries [17] = assay: Anthelmintic activity (in Vivo)in sheep as percentage reduction versus control (by administration of benzimidazole-susceptible L3 larvae of O circumcincta intraruminally)at 5 mg/kg po; summary of the method: as §2
Ovis aries [18] = assay: Anthelmintic activity (in Vivo)in sheep as percentage reduction versus control (by administration of benzimidazole-susceptible L3 larvae of T colubriformis intraruminally) at 10 mg/kg po; summary of the method: as §2
Ovis aries [19] = assay: Anthelmintic activity (in Vivo)in sheep as percentage reduction versus control (by administration of benzimidazole-susceptible L3 larvae of T colubriformis intraruminally) at 5 mg/kg po; summary of the method: as §2
[20] = test system: Heligmosomoides polygyrus; assay: Anthelmintic activity ( in Vivo ) in mouse, as percentage reduction of Nematospiroides dubius at 1000 PPM; summary of the method: as §1
Ovis aries [21] = assay: Anthelmintic activity (in Vivo)in sheep as percentage reduction versus control (by administration of benzimidazole-susceptible L3 larvae of Haemonchus contortus intraruminally)at 30 mg/kg po; summary of the method: as §2
Ovis aries [22] = assay: Anthelmintic activity (in Vivo)in sheep as percentage reduction versus control (by administration of […] L3 larvae of Haemonchus contortus intraruminally)at 30 mg/kg po (Benzimidazole resistant strain)
Summary of the method: (§3)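 Sheep fed lucerne/oaten chaff were infected intraruminally with L3 larvae of a drug-resistant strain (benzimidazole-resistant; for O. circumcincta, benzimidazole-, levamisole- and morantel-resistant). They were grouped by faecal egg counts (n = 4-7) and dosed once intraruminally on day 28 in 0.5% Na CMC/saline. Adult worms were counted on day 35 as % reduction vs untreated control.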

Ovis aries [23] = assay: Anthelmintic activity (in Vivo)in sheep as percentage reduction versus control (by administration of benzimidazole-susceptible L3 larvae of Ostertagia circumcincta intraruminally)at 30 mg/kg po; summary of the method: as §2
Ovis aries [24] = assay: Anthelmintic activity (in Vivo) in sheep as percentage reduction versus control (by administration of […] L3 larvae of Ostertagia circumcincta intraruminally)at 30 mg/kg po (Benzimidazole, levamisole and morantel resistant strain); summary of the method: as §3
Ovis aries [25] = assay: Anthelmintic activity (in Vivo)in sheep as percentage reduction versus control (by administration of benzimidazole-susceptible L3 larvae of Trichostrongylus colubriformis intraruminally) at 30 mg/kg po; summary of the method: as §2
Ovis aries [26] = assay: Anthelmintic activity (in Vivo)in sheep as percentage reduction versus control (by administration of […] L3 larvae of Trichostrongylus colubriformis intraruminally) at 30 mg/kg po (Benzimidazole resistant strain); summary of the method: as §3
[27] = test system: Heligmosomoides polygyrus; assay: Anthelmintic activity ( in Vivo ) in mouse, as percentage reduction of Nematospiroides dubius at 31 PPM; summary of the method: as §1
Ovis aries [28] = assay: Anthelmintic activity (in Vivo)in sheep as percentage reduction versus control (by administration of benzimidazole-susceptible L3 larvae of Haemonchus contortus intraruminally)at 10.9 mg/kg po; summary of the method: as §2
Ovis aries [29] = assay: Anthelmintic activity (in Vivo)in sheep as percentage reduction versus control (by administration of benzimidazole-susceptible L3 larvae of Haemonchus contortus intraruminally)at 16.4 mg/kg po; summary of the method: as §2
Ovis aries [30] = assay: Anthelmintic activity (in Vivo)in sheep as percentage reduction versus control (by administration of benzimidazole-susceptible L3 larvae of Ostertagia circumcincta intraruminally)at 10.9 mg/kg po; summary of the method: as §2
Ovis aries [31] = assay: Anthelmintic activity (in Vivo)in sheep as percentage reduction versus control (by administration of benzimidazole-susceptible L3 larvae of Ostertagia circumcincta intraruminally)at 16.4 mg/kg po; summary of the method: as §2
Ovis aries [32] = assay: Anthelmintic activity (in Vivo)in sheep as percentage reduction versus control (by administration of benzimidazole-susceptible L3 larvae of Trichostrongylus colubriformis intraruminally) at 16.4 mg/kg po; summary of the method: as §2
Ovis aries [33] = assay: Anthelmintic activity (in Vivo)in sheep as percentage reduction versus control (by administration of benzimidazole-susceptible L3 larvae of Trichostrongylus colubriformis intraruminally) at 10.9 mg/kg po; summary of the method: as §2

Row | Structure (SMILES) | Reduction [1] | Reduction [2] | Reduction [3] | Reduction [4] | also measured
1 | O=C(NC(=O)c1c(F)cccc1F)Nc1cccc([C@H]2CN3CCSC3=N2)c1 | 26% | 100% | 100% | 0% | Reduction (Ovis aries [5]): 90%; Reduction (Ovis aries [6]): 86%; Reduction (Ovis aries [7]): 74%; Reduction (Ovis aries [8]): 74%; Reduction (Ovis aries [9]): 56%; Reduction (Ovis aries [10]): 96%; Reduction (Ovis aries [11]): 98%; Reduction (Ovis aries [12]): 64%; Reduction (Ovis aries [13]): 75%
2 | O=C(NC(=O)c1ccc(C(F)(F)F)cc1)Nc1cccc([C@H]2CN3CCSC3=N2)c1 | 0% | 43% | – | – | Reduction (Ovis aries [14]): 59%; Reduction (Ovis aries [15]): 27%; Reduction (Ovis aries [16]): 29%; Reduction (Ovis aries [17]): 33%; Reduction (Ovis aries [18]): 40%; Reduction (Ovis aries [19]): 15%
3 | CC(C)(C)c1ccc(C(=O)NC(=O)Nc2cccc(C3CN4CCSC4=N3)c2)cc1 (centres undefined) | – | 0% | – | – | –
4 | O=C(NC(=O)c1ccc(C(=O)c2ccccc2)cc1)Nc1cccc(C2CN3CCSC3=N2)c1 (centres undefined) | – | 0% | – | – | Reduction [20]: 100%
5 | O=C(NC(=O)c1ccc([N+](=O)[O-])cc1)Nc1cccc(C2CN3CCSC3=N2)c1 (centres undefined) | – | – | – | – | Reduction [20]: 0%
6 | O=C(NC(=O)c1ccc(OC(F)(F)F)cc1)Nc1cccc(C2CN3CCSC3=N2)c1 (centres undefined) | – | 0% | – | – | –
7 | O=C(NC(=O)c1ccc(F)cc1)Nc1cccc(C2CN3CCSC3=N2)c1 (centres undefined) | – | 0% | 43% | – | –
8 | O=C(NC(=O)c1cccc([N+](=O)[O-])c1)Nc1cccc(C2CN3CCSC3=N2)c1 (centres undefined) | – | 0% | – | – | –
9 | O=C(NC(=O)c1ccc(I)cc1)Nc1cccc(C2CN3CCSC3=N2)c1 (centres undefined) | – | 0% | – | – | –
10 | COc1ccc(C(=O)NC(=O)Nc2cccc(C3CN4CCSC4=N3)c2)cc1 (centres undefined) | – | – | – | – | Reduction [20]: 0%
11 | O=C(NC(=O)c1c(F)cccc1F)Nc1cccc(C2CN3CCSC3=N2)c1 (centres undefined) | 76% | 100% | 100% | 0% | Reduction (Ovis aries [6]): 92%; Reduction (Ovis aries [21]): 98%; Reduction (Ovis aries [22]): 100%; Reduction (Ovis aries [8]): 75%; Reduction (Ovis aries [23]): 93%; Reduction (Ovis aries [24]): 55%; Reduction (Ovis aries [25]): 99%; Reduction (Ovis aries [11]): 100%; Reduction (Ovis aries [26]): 92%
12 | O=C(NC(=O)c1ccccc1Cl)Nc1cccc(C2CN3CCSC3=N2)c1 (centres undefined) | 56% | 100% | – | 0% | –
13 | COc1ccccc1C(=O)NC(=O)Nc1cccc(C2CN3CCSC3=N2)c1 (centres undefined) | – | 0% | – | – | –
14 | O=C(NC(=O)c1ccccc1[N+](=O)[O-])Nc1cccc(C2CN3CCSC3=N2)c1 (centres undefined) | – | – | 0% | – | –
15 | O=C(NC(=O)c1ccc(C(F)(F)F)cc1)Nc1cccc(C2CN3CCSC3=N2)c1 (centres undefined) | 96% | 100% | 100% | 43% | Reduction [27]: 0%
16 | O=C(NC(=O)c1ccccc1F)Nc1cccc(C2CN3CCSC3=N2)c1 (centres undefined) | 95% | – | – | 40% | Reduction [27]: 0%
17 | O=C(NC(=O)c1c(Cl)cccc1Cl)Nc1cccc(C2CN3CCSC3=N2)c1 (centres undefined) | – | – | 0% | – | Reduction [20]: 56%
18 | N#Cc1ccc(C(=O)NC(=O)Nc2cccc(C3CN4CCSC4=N3)c2)cc1 (centres undefined) | – | 0% | – | – | –
19 | O=C(NC(=O)c1ccccc1)Nc1cccc(C2CN3CCSC3=N2)c1 (centres undefined) | – | – | 0% | – | Reduction [20]: 59%
20 | O=C(NC(=O)c1cc(F)cc(F)c1)Nc1cccc(C2CN3CCSC3=N2)c1 (centres undefined) | – | – | 0% | – | –
21 | O=C(NC(=O)c1ccc(Cl)cc1)Nc1cccc(C2CN3CCSC3=N2)c1 (centres undefined) | – | – | 0% | – | –
22 | Cl.O=C(NC(=O)c1c(F)cccc1F)Nc1cccc(C2CN3CCSC3=N2)c1 (centres undefined) | – | – | – | – | Reduction (Ovis aries [28]): 64%; Reduction (Ovis aries [29]): 78%; Reduction (Ovis aries [30]): 52%; Reduction (Ovis aries [31]): 82%; Reduction (Ovis aries [32]): 99%; Reduction (Ovis aries [33]): 93%
23 | c1ccc([C@H]2CN3CCSC3=N2)cc1 [LEVAMISOLE] | – | – | 100% | 100% | Reduction [27]: 60%
24 | COC(=O)Nc1nc2cc([S+]([O-])c3ccccc3)ccc2[nH]1 (centres undefined) [OXFENDAZOLE] | 100% | – | – | 100% | Reduction [27]: 100%
25 | c1ccc(C2CN3CCSC3=N2)cc1 (centres undefined) [TETRAMISOLE] | 100% | – | 100% | 0% | –
